From ChEMBL document CHEMBL2177000, “Pharmacokinetic optimization of class-selective histone deacetylase inhibitors and identification of associated candidate predictive biomarkers of hepatocellular carcinoma tumor response” (J Med Chem, 2012)
≈ marks a conversion by molar mass, not a printed value. Each block holds one compound with its values, some of them ahead of it.

Legend:
[1] = Clearance in BALB/C mouse at 10 mg/kg, po or 2 mg/kg, iv by LC-MS/MS method; type: ADME, organism-based; conditions: in vivo
Outline: (§1)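 Female-unspecified BALB/C nude mice (15−20 g, N = 16 per arm); iv bolus 2 mg/kg in 5% DMSO/40% PEG400/55% saline and/or oral gavage 10 mg/kg as 0.445% microcrystalline cellulose microsuspension. Blood sampled at nine (iv) or eight (po) time points into sodium heparin tubes; plasma by LC-MS/MS; noncompartmental analysis.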

[2] = Clearance in mouse liver microsomes at 1 uM incubated for 10 mins by LC-MS/MS method; type: ADME, Microsome
Outline: (§2)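 Liver microsomes (human or mouse, 0.5 mg/mL) in 100 mM potassium phosphate pH 7.4 with 1 μM compound, prewarmed 10 min at 37 °C, started with NADPH (10 mM); stopped at 0, 3, 6, 9, 15, 30 min with ice-cold methanol containing tolbutamide internal standard; LC-MS/MS. Hepatic clearance (mL/min/kg) calculated from intrinsic clearance.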

[3] = Oral bioavailability in BALB/C mouse at 10 mg/kg by LC-MS/MS method; type: ADME, organism-based; conditions: BALB/C, in vivo
Outline: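 Bioavailability from single-dose iv (2 mg/kg, 5% DMSO/40% PEG400/55% saline) and oral gavage (10 mg/kg, 0.445% microcrystalline cellulose microsuspension) studies in BALB/C nude mice (N = 16 per arm); plasma at eight (po) or nine (iv) time points, LC-MS/MS, noncompartmental analysis.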

[4] = Solubility in 50 mM phosphate buffer at pH 6.5 by HPLC method; type: physicochemical
Outline: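 10 mM DMSO stock dried, residue redissolved in 50 mM phosphate buffer pH 6.5, stirred 1 h and shaken 2 h, left overnight, filtered and analysed by HPLC against calibration standards of 50−500 μM diluted from the DMSO stock.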

[5] = target: Histone deacetylase (Homo sapiens) (UniProt Q13547+O15379+Q9UBN7+Q92769+Q9UQL6+Q8WUI4+Q9BY41+Q96DB2+P56524+Q9UKV0+Q969S8); experiment: Inhibition of Class 1 histone deacetylase in human HeLa cells assessed as induction in p21 protein expression at 3 uM incubated for 16 hrs by luciferase reporter gene assay relative to HDAC inhibitor entinostat; type: cell-based; set-up: scale not given: the % may be the effect or the level left
[6] = AUC in BALB/C mouse at 10 mg/kg, po or 2 mg/kg, iv by LC-MS/MS method; type: ADME, organism-based, Plasma; conditions: BALB/C, plasma; outline: as §1
[7] = Volume of distribution at steady state in BALB/C mouse at 10 mg/kg, po or 2 mg/kg, iv by LC-MS/MS method; type: ADME, organism-based; set-up: unit not given here; conditions: in vivo, read-out: Vdss
Outline: (§3)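 Single-dose PK: iv bolus 2 mg/kg in 5% DMSO/40% PEG400/55% saline and/or oral gavage 10 mg/kg as 0.445% microcrystalline cellulose microsuspension; BALB/C nude mice (15−20 g, N = 16 per arm) or male Sprague−Dawley rats (250 ± 20 g, N = 3). Blood at eight (po) or nine (iv) time points into sodium heparin, plasma by LC-MS/MS, noncompartmental analysis.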

[8] = Tmax in BALB/C mouse at 10 mg/kg, po or 2 mg/kg, iv by LC-MS/MS method; type: ADME, organism-based; conditions: BALB/C, in vivo; outline: as §3
[9] = Half life in BALB/C mouse at 10 mg/kg, po or 2 mg/kg, iv by LC-MS/MS method; type: ADME, organism-based; conditions: BALB/C, in vivo; outline: as §1
[10] = Cmax in BALB/C mouse at 10 mg/kg, po or 2 mg/kg, iv by LC-MS/MS method; type: ADME, organism-based; conditions: BALB/C, in vivo; outline: as §1
[11] = Clearance in human liver microsomes at 1 uM incubated for 10 mins by LC-MS/MS method; type: ADME, Microsome; outline: as §2

Compound: CN(C)[C@H]1CCN(C(C(=O)Nc2ccc(C(F)(F)F)cc2)c2ccc(/C=C/C(=O)Nc3ccccc3N)cc2)C1 (some centres undefined)
- clearance [1]: 67 mL/min/kg
- CLhep predicted at 1 µM [2]: 34 mL/min/kg
- bioavailability [3]: 21%
- solubility [4]: 610 µg/mL (≈ 1110 µM)
- Activity [5]: 216%

Compound: Nc1ccccc1NC(=O)/C=C/c1ccc(C(C(=O)Nc2ccc(Br)cc2)N2CC[C@H](O)C2)cc1 (some centres undefined)
- clearance [1]: 8 mL/min/kg
- CLhep predicted at 1 µM [2]: 52 mL/min/kg
- bioavailability [3]: 13%
- solubility [4]: 5 µg/mL (≈ 9.34 µM)
- Activity [5]: 150%

Compound: Nc1ccccc1NC(=O)/C=C/c1ccc([C@H]2CN(C3CCOCC3)C[C@@H]2C(=O)Nc2ccc(Cl)cc2)cc1 (racemic)
- clearance [1]: 39 mL/min/kg
- AUC [6]: 1000 ng·h/mL
- CLhep predicted at 1 µM [2]: 44 mL/min/kg
- bioavailability [3]: 23%
- Vd [7]: 5.6
- Tmax [8]: 0.17 h
- half-life [9]: 294 min
- CLhep predicted at 1 µM [11]: 12 mL/min/kg
- Cmax [10]: 315 ng/mL
- Activity [5]: 220%

Compound: Nc1ccccc1NC(=O)/C=C/c1ccc(C(NCCN2CCOCC2)C(=O)Nc2ccc(C(F)(F)F)cc2)cc1 (racemic)
- clearance [1]: 122 mL/min/kg
- CLhep predicted at 1 µM [2]: 78 mL/min/kg
- bioavailability [3]: 11%
- solubility [4]: 32 µg/mL (≈ 56.4 µM)
- Activity [5]: 100%

Compound: Nc1ccccc1NC(=O)/C=C/c1ccc(C(NCCO)C(=O)Nc2ccc(C(F)(F)F)cc2)cc1 (racemic)
- clearance [1]: 49 mL/min/kg
- CLhep predicted at 1 µM [2]: 33 mL/min/kg
- bioavailability [3]: 71%
- solubility [4]: 5 µg/mL (≈ 10 µM)
- Activity [5]: 117%

Next, values leading:

- clearance [1]: 86 mL/min/kg
- AUC [6]: 2080 ng·h/mL
- CLhep predicted at 1 µM [2]: 38 mL/min/kg
- bioavailability [3]: 100%
- Vd [7]: 32
- Tmax [8]: 2 h
- half-life [9]: 324 min
- Cmax [10]: 331 ng/mL
- Activity [5]: 230%
Compound: CC(C)N1C[C@H](C(=O)Nc2ccc(Cl)cc2)[C@@H](c2ccc(/C=C/C(=O)Nc3ccccc3N)cc2)C1 (racemic)

- clearance [1]: 60 mL/min/kg
- AUC [6]: 813 ng·h/mL
- CLhep predicted at 1 µM [2]: 20 mL/min/kg
- bioavailability [3]: 59%
- Vd [7]: 31
- Tmax [8]: 2 h
- half-life [9]: 408 min
- CLhep predicted at 1 µM [11]: 8 mL/min/kg
- Cmax [10]: 113 ng/mL
- Activity [5]: 160%
Compound: CC(C)(C)N1C[C@H](C(=O)Nc2ccc(Cl)cc2)[C@@H](c2ccc(/C=C/C(=O)Nc3ccccc3N)cc2)C1 (racemic)
